This note sets out measurements from ChEMBL document CHEMBL1765024, “Fluorescent cyclin-dependent kinase inhibitors block the proliferation of human breast cancer cells” (Bioorg Med Chem, 2011).

pIC50: −log10 of the molar value. Active and inactive are the calls of the source. The rule behind the calls is not given here.

In general, inhibition refers to the relative decrease from the control value, in per cent. A word on the pIC50: it is the IC50 on a negative log10 scale, so that one unit is a factor of ten.

For experiment [1], the system named is MCF7. Briefly: Induction of apoptosis in human MCF7 cells assessed as decrease in cell number at 10 uM after 48 hrs using propidium iodide staining by confocal microscopic analysis. In kind it is functional, cell-based.
For experiment [2], the system named is MCF7. Briefly: Cell cycle arrest in human MCF7 cells assessed as accumulation at G2/M phase at 5 to 10 uM after 16 to 40 hrs using propidium iodide staining by flow cytometry. It is filed as functional, cell-based. In outline:
(§1)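 Asynchronous cells were treated with 5 or 10 µM compound or DMSO for 24 h (also 16 and 40 h). They were trypsinized, washed in PBS and fixed/permeabilized in 70% ethanol. Staining was with RNase and propidium iodide for 30 min in the dark at room temperature, followed by flow cytometry. Phase percentages are given minus DMSO control; mean of triplicates.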
(In general: In flow cytometry, cells or beads pass a laser one at a time.)

Experiment [3] relates to MDA-MB-231. Kind of experiment: Induction of apoptosis in human MDA-MB-231 cells assessed as decrease in cell number at 10 uM after 48 hrs using propidium iodide staining by confocal microscopic analysis. It is filed as functional, cell-based.
Experiment [4] concerns the target CDK3/cyclin E (Homo sapiens) (UniProt P24864+O96020+Q00526). Briefly: Inhibition of human CDK3/cyclin E at 0.1 uM after 40 mins relative to control. In kind it is protein-complex assay. An outline of the steps:
(§2)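 Radiometric screen at 100 nM compound against purified human CDK/cyclin (5–10 mU). Incubation 40 min at room temperature, stopped with phosphoric acid. Read by filtermat scintillation. Activity expressed as % of control, N = 2.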

The test system of experiment [5] is MDA-MB-231. Briefly: Cell cycle arrest in human MDA-MB-231 cells assessed as accumulation at G2/M phase treated at 10 uM for 24 hrs measured after drug washout following 48 hrs growth recovery using propidium iodide staining by flow cytometry. In kind it is functional, cell-based. An outline of the steps:
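Exponentially growing cells exposed 24 h, then held a further 48 h in compound-free medium. Cells trypsinized, pelleted, PBS-washed, permeabilized in 70% ethanol, stained 30 min in the dark at room temperature with PI plus RNase, and analysed by flow cytometry. Phase percentages given after subtracting untreated control. Mean of triplicate experiments.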

The subject of experiment [6] is MDA-MB-231. Kind of experiment: Induction of apoptosis in human MDA-MB-231 cells assessed as reduction of cdc2 phosphorylation at T161 catalytic site at 10 uM by Western blot analysis. In kind it is functional, cell-based. The following applies: TDE = time-dependent effect. In outline: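 MDA-MB-231 cells were treated with 10 µM compound for 1, 3, 6, 12 and 24 h and lysed. Equal protein was resolved by 10% SDS–PAGE and immunoblotted for phospho-cdc2 (T161, Y15), cdc2 and cyclin B, with actin as loading standard and ECL detection.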
In general terms: A western blot detects proteins with antibodies after separation by electrophoresis.

Experiment [7] deals with MDA-MB-231. Kind of experiment: Induction of apoptosis in human MDA-MB-231 cells assessed as decrease in Bcl2 protein level at 10 uM after 48 hrs by Western blotting. In kind it is functional, cell-based. In outline:
(§3)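 MDA-MB-231 cells were treated with vehicle or 10 µM compound for 48 h (and 72 h). Lysates were cleared and protein measured by BCA. Equal protein was run on 10% SDS–PAGE and transferred to PVDF, blocked in 5% milk overnight, and probed 2 h with anti-Bcl-2, Bax or PARP. HRP secondary was applied for 1 h, with ECL detection.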

Experiment [8] deals with MCF7. Briefly: Induction of apoptosis in human MCF7 cells assessed as early apoptotic cells at 10 uM after 24 hrs using annexinV-propidium iodide staining by flow cytometry (reference value: 4.24%). In kind it is functional.
Experiment [9] relates to MDA-MB-231. Kind of experiment: Induction of apoptosis in human MDA-MB-231 cells assessed as decrease in caspase 7 protein level at 10 uM after 48 hrs by Western blotting. In kind it is functional, cell-based.
In experiment [10] the test system is MCF7. Kind of experiment: Induction of apoptosis in human MCF7 cells assessed as necrotic cells at 10 uM after 24 hrs using annexinV-propidium iodide staining by flow cytometry (reference value: 12.09%). It is filed as functional.
Experiment [11] deals with MDA-MB-231. Briefly: Cell cycle arrest in human MDA-MB-231 cells assessed as accumulation at G2/M phase at 5 to 10 uM after 24 hrs using propidium iodide staining by flow cytometry. It is filed as functional, cell-based. In outline: as §1
Experiment [12] concerns the target Cyclin-dependent kinase 7/ cyclin H (Homo sapiens) (UniProt P51946+P50613). Briefly: Inhibition of human CDK7/cyclinH/MAT1 at 0.1 uM after 40 mins relative to control. In kind it is protein-complex assay. In outline: as §2
Experiment [13] has as its system MDA-MB-231. Kind of experiment: Induction of apoptosis in human MDA-MB-231 cells assessed as increase in Bax protein level at 10 uM after 48 hrs by Western blotting. In kind it is functional, cell-based. An outline of the steps:
as §3

The subject of experiment [14] is MCF7. Briefly: Induction of apoptosis in human MCF7 cells assessed as late apoptotic cells at 10 uM after 24 hrs using annexinV-propidium iodide staining by flow cytometry (reference value: 13.35%). In kind it is functional.
For experiment [15], the system named is MCF7. Briefly: Antiproliferative activity against human MCF7 cells expressing estrogen receptor after 48 hrs by WST-1 assay. In kind it is functional, cell-based. Particulars: MCF7, 48 h. In outline: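 Cells seeded at 3000/well in DMEM with 10% FBS and left 24 h. Compounds in DMSO were serially diluted in medium (1–100 µM) and added in triplicate. WST-1 was read 48 h after addition: 2–3 h incubation, absorbance at 450 nm with 630 nm reference. IC50 interpolated from log concentration versus fraction surviving; mean (SEM) of triplicate experiments.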
Background: Tetrazolium assays rely on reduction of a dye to a coloured formazan, in cell work by metabolically active cells.

Sequence of CDK3/cyclin E (Homo sapiens) (O96020 whole entry, looked up): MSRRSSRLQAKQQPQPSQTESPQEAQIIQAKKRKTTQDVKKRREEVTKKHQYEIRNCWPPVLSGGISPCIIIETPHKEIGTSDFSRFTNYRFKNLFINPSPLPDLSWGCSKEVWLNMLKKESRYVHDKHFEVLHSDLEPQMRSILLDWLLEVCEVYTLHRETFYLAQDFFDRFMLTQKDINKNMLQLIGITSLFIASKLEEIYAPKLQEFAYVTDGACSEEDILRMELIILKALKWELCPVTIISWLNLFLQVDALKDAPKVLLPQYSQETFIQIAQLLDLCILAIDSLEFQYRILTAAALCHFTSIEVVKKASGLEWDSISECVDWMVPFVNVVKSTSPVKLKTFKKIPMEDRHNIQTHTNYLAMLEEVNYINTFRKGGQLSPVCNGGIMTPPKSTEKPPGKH
Sequence of CDK3/cyclin E (Homo sapiens) (P24864 whole entry, looked up): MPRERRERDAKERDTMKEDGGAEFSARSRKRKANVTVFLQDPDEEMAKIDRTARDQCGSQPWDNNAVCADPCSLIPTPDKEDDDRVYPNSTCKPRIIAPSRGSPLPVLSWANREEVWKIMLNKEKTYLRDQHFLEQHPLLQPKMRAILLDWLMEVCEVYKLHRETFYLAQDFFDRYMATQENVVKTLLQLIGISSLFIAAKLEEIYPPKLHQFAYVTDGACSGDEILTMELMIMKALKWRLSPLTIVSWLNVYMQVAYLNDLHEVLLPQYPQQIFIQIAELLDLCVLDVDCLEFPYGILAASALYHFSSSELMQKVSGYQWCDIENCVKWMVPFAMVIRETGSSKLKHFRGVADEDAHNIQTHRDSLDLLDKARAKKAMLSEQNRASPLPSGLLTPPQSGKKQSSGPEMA
Sequence of CDK3/cyclin E (Homo sapiens) (Q00526 whole entry, looked up): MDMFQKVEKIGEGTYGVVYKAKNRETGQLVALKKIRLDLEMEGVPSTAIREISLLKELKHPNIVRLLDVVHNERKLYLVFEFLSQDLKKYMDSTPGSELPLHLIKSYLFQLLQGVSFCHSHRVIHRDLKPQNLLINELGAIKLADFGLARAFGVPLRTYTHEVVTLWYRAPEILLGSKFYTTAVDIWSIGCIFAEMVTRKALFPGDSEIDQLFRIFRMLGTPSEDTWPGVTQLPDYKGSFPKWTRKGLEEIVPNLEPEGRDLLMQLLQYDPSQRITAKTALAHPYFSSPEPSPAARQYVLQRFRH

For `CC(C)[C@H](CO)Nc1nc(Nc2ccc(C(=O)NCCNS(=O)(=O)c3cccc4c(N(C)C)cccc34)c(Cl)c2)c2ncn(C(C)C)c2n1`, the outcome with MCF7 [1], in the experiment with MCF7 [2], with MDA-MB-231 [3], in the experiment with MDA-MB-231 [5], with MDA-MB-231 [7] and in the experiment with MDA-MB-231 [9] was Active. In addition, the result in the experiment on MDA-MB-231 [11] and in the experiment on MDA-MB-231 [13] was Active. In addition, the inhibition in experiment [4] was 65%; in the experiment with MDA-MB-231 [6] it was “tde”; in experiment [12] it was 69%. Moreover, the values for the Activity in the experiment with MCF7 [8], with MCF7 [10] and in the experiment on MCF7 [14] were 10.53%, 17.15% and 23.47%, respectively. For the same compound, in the experiment on MCF7 [15], the negative-log IC50 (pIC50) was 5.00.
